Results: ChEMBL document CHEMBL1955807, “Enaminones 12. An explanation of anticonvulsant activity and toxicity per Linus Pauling's clathrate hypothesis” (Eur J Med Chem, 2012)
Active and inactive are the calls of the source. The rule behind the calls is not given here.

Assays:
Rattus norvegicus [1] = species on record: Rattus norvegicus; experiment: Anticonvulsant activity in rat assessed as protection against maximal electroshock-induced seizure; type: functional
Method in brief: (§1)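 Phase VIB in male Sprague-Dawley rats dosed ip. The median effective dose (MES ED50) and median neurotoxic dose (TD50) were determined with confidence limits. Protective index was calculated as TD50/ED50.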

[2] = Neurotoxicity in rat; type: toxicity, organism-based; conditions: in vivo; method in brief: as §1
Rattus norvegicus [3] = species on record: Rattus norvegicus; experiment: Protective index, ratio of TD50 for rat to ED50 for rat; method in brief: as §1
Mus musculus [4] = experiment: Anticonvulsant activity in CF1 mouse assessed as protection against maximal electroshock-induced seizure up to 300 mg/kg, ip after 30 mins to 4 hrs; type: functional, organism-based; design: dose 300 mg/kg
Method in brief: (§2)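 Phase I screen in mice: compounds suspended in 30% poly(ethylene glycol) 400 and given ip at three dose levels (30, 100 and 300 mg/kg). Anticonvulsant protection (MES, scPTZ) and neurologic toxicity by rotorod (inability to grasp) recorded 30 min and 4 h after dosing. Results were reported as animals affected over animals tested. Class 1 means activity at ≤100 mg/kg; class 3 means no activity at 300 mg/kg.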

Mus musculus [5] = experiment: Anticonvulsant activity in CF1 mouse assessed as protection against subcutaneous pentylenetetrazole-induced seizure at 300 mg/kg, ip after 30 mins; type: functional, organism-based; design: dose 300 mg/kg; method in brief: as §2
Mus musculus [6] = experiment: Neurotoxicity in CF1 mouse assessed as muscle spasms at 100 mg/kg, ip by rotarod test; type: toxicity, organism-based, Muscle tissue; design: dose 100 mg/kg, route intraperitoneal; conditions: in vivo; method in brief: as §2
Mus musculus [7] = experiment: Neurotoxicity in CF1 mouse at 300 mg/kg, ip after 30 mins by rotarod test; type: toxicity, organism-based; design: dose 300 mg/kg, route intraperitoneal; conditions: in vivo, 0.5 h; method in brief: as §2
Mus musculus [8] = experiment: Neurotoxicity in CF1 mouse assessed as muscle spasms at 300 mg/kg, ip by rotarod test; type: toxicity, organism-based, Muscle tissue; design: dose 300 mg/kg, route intraperitoneal; conditions: in vivo; method in brief: as §2
Mus musculus [9] = experiment: Neurotoxicity in CF1 mouse up to 300 mg/kg, ip after 30 mins to 4 hrs by rotarod test; type: toxicity, organism-based; design: dose 300 mg/kg, route intraperitoneal; conditions: in vivo; method in brief: as §2
Rattus norvegicus [10] = experiment: Anticonvulsant activity in Sprague-Dawley rat assessed as protection against subcutaneous pentylenetetrazole-induced seizure at 30 mg/kg, ip after 4 hrs; type: functional, organism-based; design: dose 30 mg/kg
Rattus norvegicus [11] = experiment: Anticonvulsant activity in Sprague-Dawley rat assessed as protection against maximal electroshock-induced seizure at 30 mg/kg, ip after 1 hr
Mus musculus [12] = experiment: Neurotoxicity in CF1 mouse at 100 mg/kg, ip by rotarod test; type: toxicity, organism-based; design: dose 100 mg/kg, route intraperitoneal; conditions: in vivo; method in brief: as §2
Mus musculus [13] = experiment: Neurotoxicity in CF1 mouse at 300 mg/kg, ip after 4 hrs by rotarod test; type: toxicity, organism-based; design: dose 300 mg/kg, route intraperitoneal; conditions: in vivo; method in brief: as §2
Mus musculus [14] = experiment: Anticonvulsant activity in CF1 mouse assessed as protection against maximal electroshock-induced seizure at 100 mg/kg, ip after 15 mins; type: functional, organism-based; design: dose 100 mg/kg
Mus musculus [15] = experiment: Neurotoxicity in CF1 mouse at 100 mg/kg, ip after 30 mins by rotarod test; type: toxicity, organism-based; design: dose 100 mg/kg, route intraperitoneal; conditions: in vivo, 0.5 h; method in brief: as §2
Rattus norvegicus [16] = experiment: Anticonvulsant activity in ip dosed Sprague-Dawley rat assessed as protection against maximal electroshock-induced seizure; type: functional; method in brief: as §1
[17] = Neurotoxicity in ip dosed Sprague-Dawley rat by rotarod test; type: toxicity, organism-based; conditions: in vivo; method in brief: as §1
Rattus norvegicus [18] = species on record: Rattus norvegicus; experiment: Protective index, ratio of TD50 for Sprague-Dawley rat by rotarod test to ED50 for Sprague-Dawley rat by MES test
Mus musculus [19] = experiment: Neurotoxicity in CF1 mouse at 300 mg/kg, ip after 30 mins to 4 hrs by rotarod test; type: toxicity, organism-based; design: dose 300 mg/kg, route intraperitoneal; conditions: in vivo; method in brief: as §2
Mus musculus [20] = experiment: Anticonvulsant activity in CF1 mouse assessed as protection against maximal electroshock-induced seizure at 100 mg/kg, ip after 30 mins; type: functional, organism-based; design: dose 100 mg/kg; method in brief: as §2
Mus musculus [21] = experiment: Anticonvulsant activity in CF1 mouse assessed as protection against maximal electroshock-induced seizure at 300 mg/kg, ip after 30 mins to 4 hrs; type: functional, organism-based; design: dose 300 mg/kg; method in brief: as §2
Mus musculus [22] = experiment: Toxicity in CF1 mouse assessed as mortality at 30 mg/kg, ip after 4 hrs; type: organism-based; design: dose 30 mg/kg, route intraperitoneal; conditions: in vivo
Mus musculus [23] = experiment: Toxicity in CF1 mouse assessed as mortality at 30 mg/kg, ip after 30 mins; type: organism-based; design: dose 30 mg/kg, route intraperitoneal; conditions: in vivo, 0.5 h
Mus musculus [24] = experiment: Neurotoxicity in CF1 mouse assessed as myoclonic jerks at 100 mg/kg, ip after 4 hrs by rotarod test; type: toxicity, organism-based; design: dose 100 mg/kg, route intraperitoneal; conditions: in vivo; method in brief: as §2
Mus musculus [25] = experiment: Neurotoxicity in CF1 mouse assessed as muscle spasms at 100 to 300 mg/kg, ip after 30 mins by rotarod test; type: toxicity, organism-based, Muscle tissue; design: dose 100-300 mg/kg, route intraperitoneal; conditions: in vivo, 0.5 h; method in brief: as §2

CCOC(=O)C1C(=O)C=C(Nc2cc(C)on2)CC1C (stereo unspecified)
ED50 (Rattus norvegicus [1]): 68.9 mg/kg | TD50 [2]: > 500 mg/kg | PI (Rattus norvegicus [3]): >7.3

Cc1cc(C(=O)Nc2c(C)cccc2C)no1
ED50 (Rattus norvegicus [1]): 5.5 mg/kg | TD50 [2]: > 500 mg/kg | PI (Rattus norvegicus [3]): >90.9

Cc1oncc1CNC1=CC(=O)CC(C)(C)C1
Activity (Mus musculus [4]): inactive | Activity (Mus musculus [5]): inactive

CC1CC(=O)C=C(N)C1 (stereo unspecified)
Activity (Mus musculus [6]): Toxic | Activity (Mus musculus [7]): Toxic | Activity (Mus musculus [8]): Toxic | Activity (Mus musculus [4]): inactive | Activity (Mus musculus [5]): inactive

Cc1cc(NC(=O)c2c(C)cccc2C)no1 [SORETOLIDE]
ED50 (Rattus norvegicus [1]): 9.2 mg/kg | TD50 [2]: > 500 mg/kg | PI (Rattus norvegicus [3]): >54.3

Cc1oncc1CNC1=CC(=O)CC(C)C1 (stereo unspecified)
Activity (Mus musculus [4]): inactive | Activity (Mus musculus [5]): inactive

Cc1cc(NC2=CC(=O)CCC2)no1
Activity (Mus musculus [4]): inactive | Activity (Mus musculus [5]): Active | Activity (Mus musculus [9]): Non-toxic | Activity (Rattus norvegicus [10]): Active | Activity (Rattus norvegicus [11]): Active

Cc1cccc(C)c1NC(=O)c1conc1C
ED50 (Rattus norvegicus [1]): 8.9 mg/kg | TD50 [2]: > 500 mg/kg | PI (Rattus norvegicus [3]): >56.2

Cc1cc(NC2=CC(=O)C(C(=O)OC(C)(C)C)C(C)C2)no1 (stereo unspecified)
ED50 (Rattus norvegicus [1]): 28.1 mg/kg | TD50 [2]: > 500 mg/kg | PI (Rattus norvegicus [3]): >17.8

NC1=CC(=O)CCC1
Activity (Mus musculus [6]): Toxic | Activity (Mus musculus [12]): Toxic | Activity (Mus musculus [7]): Toxic | Activity (Mus musculus [4]): inactive | Activity (Mus musculus [5]): inactive

Cc1cc(NC2=CC(=O)C(C(=O)OC(C)(C)C)C(C(F)(F)F)C2)no1 (stereo unspecified)
Activity (Mus musculus [4]): inactive | Activity (Mus musculus [5]): inactive

Cc1cc(C(=O)NC2=CC(=O)CC(C)C2)no1 (stereo unspecified)
Activity (Mus musculus [7]): Toxic | Activity (Mus musculus [13]): Toxic | Activity (Mus musculus [4]): inactive | Activity (Mus musculus [5]): inactive

Cc1cc(C(=O)NC2=CC(=O)CCC2)no1
Activity (Mus musculus [4]): inactive | Activity (Mus musculus [5]): inactive

Cc1cc(NC2=CC(=O)CC(C)C2)no1 (stereo unspecified)
Activity (Mus musculus [5]): Active | Activity (Mus musculus [14]): Active | Activity (Mus musculus [15]): Toxic | ED50 (Rattus norvegicus [16]): 66 mg/kg | TD50 [17]: > 120 mg/kg | PI (Rattus norvegicus [18]): 1.8

Cc1cc(C(=O)NC2=CC(=O)CC(C)(C)C2)no1
Activity (Mus musculus [4]): inactive | Activity (Mus musculus [5]): inactive

Cc1cc(NC2=CC(=O)CC(C)(C)C2)no1
Activity (Mus musculus [19]): Toxic | Activity (Mus musculus [5]): inactive | Activity (Mus musculus [15]): Toxic | Activity (Mus musculus [20]): Active | Activity (Mus musculus [21]): Active

CC1(C)CC(=O)C=C(N)C1
Activity (Mus musculus [22]): Toxic | Activity (Mus musculus [23]): Toxic | Activity (Mus musculus [24]): Toxic | Activity (Mus musculus [25]): Toxic | Activity (Mus musculus [4]): inactive | Activity (Mus musculus [5]): inactive
